Data as given in paper PMC5558854 (Molecular cell, 2017).
One block for each molecule: values may come before it. Where no end group is shown, it is not given here. [ ]: non-standard residue; d: D form. The star is where a group is joined. FITC = O=C1OC2(c3ccc(O)cc3Oc3cc(O)ccc32)c2ccc(NC(=S)*)cc21; pY = N[C@@H](Cc1ccc(OP(=O)(O)O)cc1)C(=O)O

Tests used:
Csk^AS [1] = settings: analog-sensitive allele of Csk; ref Schoenborn et al., 2011; cited from earlier work
Csk^AS [2] = test: Reconstituted cellular system for Lck activation; type: cell-based; settings: HEK 293 cells with CD45, Csk^AS, 3-IB-PP1 5 μM, 1 min, 37 °C, immunoblot
J.Lck cells = test: Intracellular calcium measurement by flow cytometry; type: cell-based, human; settings: J.Lck cells expressing Lck Y192E/A variants; Indo-1 AM, 37 °C, flow cytometry (Figure S2)
tyrosine phosphatases = test: Total protein phosphotyrosine immunoblot after pervanadate treatment; type: cell-based, human; settings: J.Lck cells, Lck Y192E/A variants; pervanadate 100 μM; immunoblot (Figure S2B)
In short: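 Jurkat-derived cells grown in RPMI with 10% FBS and 2 mM glutamine at 37 °C, 5% CO2. Lck-reconstituted lines checked by immunoblot and sequencing. Cells rinsed in RPMI, resuspended at 5 × 10^6 cells/mL and rested 15 min at 37 °C, then left unstimulated or given pervanadate (100 μM). Lysis in 1% NP-40 (final) with […], NaF, EDTA, PMSF, protease inhibitors and PP2 (25 μM). Immunoblot read-out.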

[3] = molecular target: GST Lck SH2 Y192E (human Lck SH2 domain, residues 123-227) (human, UniProt P06239 123-227, Y192E); test: fluorescence polarisation
Sequence of GST Lck SH2 Y192E (human Lck SH2 domain, residues 123-227) (P06239 123-227 Y192E): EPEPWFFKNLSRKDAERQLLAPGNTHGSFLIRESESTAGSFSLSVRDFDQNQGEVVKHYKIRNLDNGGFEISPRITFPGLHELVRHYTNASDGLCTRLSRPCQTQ

[4] = molecular target: GST Lck SH2 protein (human Lck SH2 domain, residues 123-227, WT) (human, UniProt P06239 123-227); test: fluorescence polarisation
Sequence of GST Lck SH2 protein (human Lck SH2 domain, residues 123-227, WT) (P06239 123-227): as the sequence (P06239 123-227 Y192E) above, with E70Y counted along it

Molecule: CC(C)(C)n1nc(Cc2cccc(I)c2)c2c(N)ncnc21 [3-IB-PP1]
inhibition of Csk^AS (Csk^AS [1]): inhibited | CD8/ζ-chain phosphorylation upon Csk^AS inhibition (Csk^AS [2]; N=3, Lck Y192E/A variants): only a minimal increase | C-terminal tail (Y505) phosphorylation upon Csk^AS inhibition (Csk^AS [2]; CD8/ζ, N=3, Lck Y192F): the Y192F mutant is dephosphorylated by CD45

Molecule: C[C@H](CCC(=O)O)C[C@H](C)C[C@H](C)C(=O)/C=C(\O)[C@H](C)C[C@H](C)C/C=C/[C@@H](C)[C@@H](O)[C@@H](C)[C@@H](O)C[C@@H]1CC[C@@](C)([C@H]2CC[C@@](C)([C@@H](C)O)O2)O1 [ionomycin]
calcium response to ionomycin (J.Lck cells): responded robustly

Molecule: pervanadate
Lck autophosphorylation upon pervanadate treatment (tyrosine phosphatases): robust autophosphorylation

binding result [3]: binds | binding result [4]: binds
B1: FITC-TEGQ[pY]QPQP, phosphopeptide of the Lck C-terminal tail (peptide)
peptide: {FITC}-TEGQ[pY]QPQP
